Test results from ChEMBL document CHEMBL5303300, “EUbOPEN Chemogenomics Library - Multiplex” (2023).
“And” between values parts separate entries of the source, which are not always exact repeats. Identical values can stand only once.

What was measured:
Assay type in all cases: toxicity, cell-based
Fibroblast = assay: Multiplex assay against human fibroblast; details: number of replicates 2
In short: (§1)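 Values for tubulin, mitochondrial-mass and membrane-permeability phenotypes are per cents of cells with healthy nuclei. These cells were identified by CellPathfinder machine-learning gating of live cells that had been stained at seeding with Hoechst33342, BioTracker Green Microtubule Cytoskeleton Dye, MitoTracker Red and Annexin V Alexa Fluor 680 and imaged on a CQ1 microscope at 37°C and 5% CO2 after compound addition. The gating first set Hoechst high-intensity objects apart from normal cells, then split normal cells into healthy, pyknosed or fragmented nuclei, and pyknosed cells into mitotic or apoptotic.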

HEK-293T = assay: Multiplex assay against HEK293T; details: human, number of replicates 2; in short: as §1
U2OS = assay: Multiplex assay against U2OS; details: human, number of replicates 2; in short: as §1
[1] = 12 h, 1 µM, compound concentration 1 uM
[2] = 12 h, 10 µM, compound concentration 10 uM
[3] = 24 h, 1 µM, compound concentration 1 uM
[4] = 24 h, 10 µM, compound concentration 10 uM
[5] = 48 h, 1 µM, compound concentration 1 uM
[6] = 48 h, 10 µM, compound concentration 10 uM

## COc1ccc(-c2cc3c(C)nc(N)nc3n([C@H]3CC[C@H](OCCO)CC3)c2=O)cn1 [PF-04691502]
Fibroblast; [1]
  Population Apoptotic (%): 34% and 55%
  Population Fragmented Nuclei (%): 15% and 13%
  Population Healthy Nuclei (%): 73% and 71%
  Population Hoechst High Intensity Objects (%): 0%
  Population Membrane Permeable-Phenotype (%): 3%
  Population Mitochondria Different-Phenotype (%): 3% and 1%
  Population Mitotic Cells (%): 65% and 45%
  Population Normal (%): 100%
  Population Pyknosed Nuclei (%): 10% and 15%
  Population Tubulin-Different-Phenotype (%): 11% and 8%
  Total Cell Count: 270 and 253
Fibroblast; [2]
  Population Apoptotic (%): 55% and 54%
  Population Fragmented Nuclei (%): 29% and 27%
  Population Healthy Nuclei (%): 51% and 60%
  Population Hoechst High Intensity Objects (%): 1% and 0%
  Population Membrane Permeable-Phenotype (%): 5% and 9%
  Population Mitochondria Different-Phenotype (%): 3% and 1%
  Population Mitotic Cells (%): 44% and 45%
  Population Normal (%): 98% and 100%
  Population Pyknosed Nuclei (%): 18% and 11%
  Population Tubulin-Different-Phenotype (%): 26% and 18%
  Total Cell Count: 185 and 202
Fibroblast; [3]
  Population Apoptotic (%): 62% and 58%
  Population Fragmented Nuclei (%): 7% and 9%
  Population Healthy Nuclei (%): 80% and 72%
  Population Hoechst High Intensity Objects (%): 0%
  Population Membrane Permeable-Phenotype (%): 4% and 2%
  Population Mitochondria Different-Phenotype (%): 1%
  Population Mitotic Cells (%): 37% and 41%
  Population Normal (%): 99%
  Population Pyknosed Nuclei (%): 12% and 17%
  Population Tubulin-Different-Phenotype (%): 7% and 3%
  Total Cell Count: 262 and 247
Fibroblast; [4]
  Population Apoptotic (%): 59% and 65%
  Population Fragmented Nuclei (%): 20%
  Population Healthy Nuclei (%): 60% and 66%
  Population Hoechst High Intensity Objects (%): 0%
  Population Membrane Permeable-Phenotype (%): 10% and 8%
  Population Mitochondria Different-Phenotype (%): 0% and 1%
  Population Mitotic Cells (%): 40% and 34%
  Population Normal (%): 99% and 100%
  Population Pyknosed Nuclei (%): 20% and 13%
  Population Tubulin-Different-Phenotype (%): 27% and 23%
  Total Cell Count: 161 and 176
Fibroblast; [5]
  Population Apoptotic (%): 60% and 59%
  Population Fragmented Nuclei (%): 8% and 12%
  Population Healthy Nuclei (%): 80% and 72%
  Population Hoechst High Intensity Objects (%): 0%
  Population Membrane Permeable-Phenotype (%): 5%
  Population Mitochondria Different-Phenotype (%): 0%
  Population Mitotic Cells (%): 39% and 40%
  Population Normal (%): 100%
  Population Pyknosed Nuclei (%): 10% and 15%
  Population Tubulin-Different-Phenotype (%): 6% and 4%
  Total Cell Count: 258 and 245
Fibroblast; [6]
  Population Apoptotic (%): 66%
  Population Fragmented Nuclei (%): 12% and 22%
  Population Healthy Nuclei (%): 59%
  Population Hoechst High Intensity Objects (%): 0%
  Population Membrane Permeable-Phenotype (%): 7% and 4%
  Population Mitochondria Different-Phenotype (%): 1%
  Population Mitotic Cells (%): 33%
  Population Normal (%): 100%
  Population Pyknosed Nuclei (%): 27% and 17%
  Population Tubulin-Different-Phenotype (%): 32% and 19%
  Total Cell Count: 140 and 170
HEK-293T; [1]
  Population Apoptotic (%): 74% and 67%
  Population Fragmented Nuclei (%): 3% and 2%
  Population Healthy Nuclei (%): 86% and 87%
  Population Hoechst High Intensity Objects (%): 12% and 13%
  Population Membrane Permeable-Phenotype (%): 0% and 2%
  Population Mitochondria Different-Phenotype (%): 36% and 56%
  Population Mitotic Cells (%): 25% and 32%
  Population Normal (%): 87% and 86%
  Population Pyknosed Nuclei (%): 10%
  Population Tubulin-Different-Phenotype (%): 60% and 67%
  Total Cell Count: 425 and 310
HEK-293T; [2]
  Population Apoptotic (%): 73% and 71%
  Population Fragmented Nuclei (%): 7% and 3%
  Population Healthy Nuclei (%): 69% and 75%
  Population Hoechst High Intensity Objects (%): 24% and 19%
  Population Membrane Permeable-Phenotype (%): 1% and 5%
  Population Mitochondria Different-Phenotype (%): 80% and 72%
  Population Mitotic Cells (%): 26% and 28%
  Population Normal (%): 75% and 80%
  Population Pyknosed Nuclei (%): 23% and 21%
  Population Tubulin-Different-Phenotype (%): 77% and 78%
  Total Cell Count: 170 and 187
HEK-293T; [3]
  Population Apoptotic (%): 71% and 78%
  Population Fragmented Nuclei (%): 7%
  Population Healthy Nuclei (%): 76% and 81%
  Population Hoechst High Intensity Objects (%): 24% and 20%
  Population Membrane Permeable-Phenotype (%): 1%
  Population Mitochondria Different-Phenotype (%): 40% and 55%
  Population Mitotic Cells (%): 28% and 21%
  Population Normal (%): 75% and 79%
  Population Pyknosed Nuclei (%): 16% and 10%
  Population Tubulin-Different-Phenotype (%): 64% and 68%
  Total Cell Count: 314 and 266
HEK-293T; [4]
  Population Apoptotic (%): 66% and 60%
  Population Fragmented Nuclei (%): 9% and 7%
  Population Healthy Nuclei (%): 70% and 77%
  Population Hoechst High Intensity Objects (%): 26% and 30%
  Population Membrane Permeable-Phenotype (%): 2% and 0%
  Population Mitochondria Different-Phenotype (%): 72% and 61%
  Population Mitotic Cells (%): 33% and 40%
  Population Normal (%): 73% and 69%
  Population Pyknosed Nuclei (%): 20% and 14%
  Population Tubulin-Different-Phenotype (%): 79% and 69%
  Total Cell Count: 163 and 192
HEK-293T; [5]
  Population Apoptotic (%): 70% and 77%
  Population Fragmented Nuclei (%): 9% and 10%
  Population Healthy Nuclei (%): 69% and 65%
  Population Hoechst High Intensity Objects (%): 28% and 27%
  Population Membrane Permeable-Phenotype (%): 0% and 1%
  Population Mitochondria Different-Phenotype (%): 42% and 44%
  Population Mitotic Cells (%): 29% and 22%
  Population Normal (%): 71% and 72%
  Population Pyknosed Nuclei (%): 20% and 24%
  Population Tubulin-Different-Phenotype (%): 69% and 75%
  Total Cell Count: 275 and 280
HEK-293T; [6]
  Population Apoptotic (%): 70% and 64%
  Population Fragmented Nuclei (%): 14% and 18%
  Population Healthy Nuclei (%): 74%
  Population Hoechst High Intensity Objects (%): 31% and 28%
  Population Membrane Permeable-Phenotype (%): 0% and 1%
  Population Mitochondria Different-Phenotype (%): 40% and 27%
  Population Mitotic Cells (%): 30% and 35%
  Population Normal (%): 68% and 71%
  Population Pyknosed Nuclei (%): 10% and 6%
  Population Tubulin-Different-Phenotype (%): 61% and 50%
  Total Cell Count: 273 and 293
U2OS; [1]
  Population Apoptotic (%): 50% and 76%
  Population Healthy Nuclei (%): 57% and 78%
  Population Hoechst High Intensity Objects (%): 0%
  Population Membrane Permeable-Phenotype (%): 10% and 2%
  Population Mitochondria Different-Phenotype (%): 0% and 1%
  Population Mitotic Cells (%): 50% and 23%
  Population Normal (%): 100%
  Population Pyknosed Nuclei (%): 6% and 12%
  Population Tubulin-Different-Phenotype (%): 84% and 83%
U2OS; [2]
  Population Apoptotic (%): 88% and 83%
  Population Fragmented Nuclei (%): 25% and 13%
  Population Healthy Nuclei (%): 46% and 54%
  Population Hoechst High Intensity Objects (%): 3% and 2%
  Population Membrane Permeable-Phenotype (%): 0% and 7%
  Population Mitochondria Different-Phenotype (%): 0% and 3%
  Population Mitotic Cells (%): 11% and 16%
  Population Normal (%): 96% and 97%
  Population Pyknosed Nuclei (%): 28% and 32%
  Population Tubulin-Different-Phenotype (%): 80% and 50%
U2OS; [3]
  Population Apoptotic (%): 60% and 76%
  Population Fragmented Nuclei (%): 19% and 10%
  Population Healthy Nuclei (%): 66% and 75%
  Population Hoechst High Intensity Objects (%): 0%
  Population Membrane Permeable-Phenotype (%): 0% and 2%
  Population Mitochondria Different-Phenotype (%): 0% and 1%
  Population Mitotic Cells (%): 40% and 23%
  Population Normal (%): 100% and 99%
  Population Pyknosed Nuclei (%): 13% and 14%
  Population Tubulin-Different-Phenotype (%): 91% and 84%
U2OS; [4]
  Population Apoptotic (%): 84% and 69%
  Population Fragmented Nuclei (%): 12% and 17%
  Population Healthy Nuclei (%): 46% and 50%
  Population Hoechst High Intensity Objects (%): 2%
  Population Membrane Permeable-Phenotype (%): 20% and 40%
  Population Mitochondria Different-Phenotype (%): 7% and 15%
  Population Mitotic Cells (%): 15% and 30%
  Population Normal (%): 97%
  Population Pyknosed Nuclei (%): 41% and 32%
  Population Tubulin-Different-Phenotype (%): 59% and 65%
U2OS; [5]
  Population Apoptotic (%): 80% and 82%
  Population Fragmented Nuclei (%): 10% and 8%
  Population Healthy Nuclei (%): 80% and 69%
  Population Hoechst High Intensity Objects (%): 0%
  Population Membrane Permeable-Phenotype (%): 7% and 5%
  Population Mitochondria Different-Phenotype (%): 5% and 4%
  Population Mitotic Cells (%): 20% and 17%
  Population Normal (%): 100% and 99%
  Population Pyknosed Nuclei (%): 10% and 21%
  Population Tubulin-Different-Phenotype (%): 82% and 85%
U2OS; [6]
  Population Apoptotic (%): 66% and 85%
  Population Fragmented Nuclei (%): 19% and 10%
  Population Healthy Nuclei (%): 22% and 26%
  Population Hoechst High Intensity Objects (%): 0% and 4%
  Population Membrane Permeable-Phenotype (%): 62% and 35%
  Population Mitochondria Different-Phenotype (%): 37% and 18%
  Population Mitotic Cells (%): 33% and 14%
  Population Normal (%): 100% and 95%
  Population Pyknosed Nuclei (%): 58% and 63%
  Population Tubulin-Different-Phenotype (%): 87% and 70%
